From ChEMBL document CHEMBL1127055, “Pyrrolo[1,2-a]benzimidazole-based aziridinyl quinones. A new class of DNA cleaving agent exhibiting G and A base specificity” (1993)

What was measured:
Format in all cases: functional, Homo sapiens
SK-OV-3 = test: Tested for cytotoxic activity against ovarian cancer SK-OV-3 cell line
Outline: (§1)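 Screened in a panel of 60 human cancer cell lines. The read-out was LC50, the concentration needed for 50% cell kill. Values were reported as log LC50 in a mean graph and plotted against the log of the panel mean LC50.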

SN12C = test: Tested for cytotoxic activity against renal cancer SN12C cell line; outline: as §1
OVCAR-3 = test: Tested for cytotoxic activity against ovarian cancer OVCAR -3 cell line; outline: as §1
KM-20L2 = test: Tested for cytotoxic activity against colon cancer KM20L2 cell line; outline: as §1
COLO 205 = test: Tested for cytotoxic activity against colon cancer COLO 205 cell line; outline: as §1
MOLT-4 = test: Tested for cytotoxic activity against leukemia MOLT-4 cell line; outline: as §1
CCRF-CEM = test: Tested for cytotoxic activity against leukemia CCRF-CEM cell line; outline: as §1
UACC-257 = test: Tested for cytotoxic activity against melanoma UACC-257 cell line; outline: as §1
M19-MEL = test: Tested for cytotoxic activity against melanoma M19-MEL cell line; outline: as §1
EKVX = test: Tested for cytotoxic activity against non-small cell lung cancer […] cell line; outline: as §1
UACC-62 = test: Tested for cytotoxic activity against melanoma UACC-62 cell line; outline: as §1
LXFL 529 = test: Tested for cytotoxic activity against non-small cell lung cancer LXFL-529L cell line; outline: as §1
UO-31 = test: Tested for cytotoxic activity against renal cancer UO-31 cell line; outline: as §1
SNB-19 = test: Tested for cytotoxic activity against CNS cancer SNB-19 cell line; outline: as §1
HOP-62 = test: Tested for cytotoxic activity against non-small cell lung cancer HOP-62 cell line; outline: as §1
ACHN = test: Tested for cytotoxic activity against renal cancer ACHN cell line; outline: as §1
LOX IMVI = test: Tested for cytotoxic activity against melanoma […] cell line; outline: as §1
OVCAR-5 = test: Tested for cytotoxic activity against ovarian cancer OVCAR-5 cell line; outline: as §1
NCI-H226 = test: Tested for cytotoxic activity against non-small cell lung cancer NCI-H226 cell line; outline: as §1
XF498 = test: Tested for cytotoxic activity against CNS cancer XF498 cell line; outline: as §1
SF-295 = test: Tested for cytotoxic activity against CNS cancer SF-295 cell line; outline: as §1
SF-539 = test: Tested for cytotoxic activity against CNS cancer […] cell line; outline: as §1
SK-MEL-2 = test: Tested for cytotoxic activity against melanoma SK-MEL-2 cell line; outline: as §1
TK-10 = test: Tested for cytotoxic activity against renal cancer TK-10 cell line; outline: as §1
M14 = test: Tested for cytotoxic activity against melanoma M14 cell line; outline: as §1
U-251 = test: Tested for cytotoxic activity against CNS cancer U251 cell line; outline: as §1
K562 = test: Tested for cytotoxic activity against leukemia K-562 cell line; outline: as §1
SK-MEL-5 = test: Tested for cytotoxic activity against melanoma SK-MEL-5 cell line; outline: as §1
OVCAR-8 = test: Tested for cytotoxic activity against ovarian cancer OVCAR-8 cell line; outline: as §1
RXF 393 = test: Tested for cytotoxic activity against renal cancer RXF-393 cell line; outline: as §1
NCI-H322M = test: Tested for cytotoxic activity against non-small cell lung cancer NCI-H322M cell line; outline: as §1
HOP-92 = test: Tested for cytotoxic activity against non-small cell lung cancer HOP92 cell line; outline: as §1
IGROV-1 = test: Tested for cytotoxic activity against ovarian cancer IGROVI cell line; outline: as §1
OVCAR-4 = test: Tested for cytotoxic activity against ovarian cancer OVCAR-4 cell line; outline: as §1
786-0 = test: Tested for cytotoxic activity against renal cancer 786-0 cell line; outline: as §1
SK-MEL-28 = test: Tested for cytotoxic activity against melanoma SK-MEL-28; outline: as §1
SNB-78 = test: Tested for cytotoxic activity against CNS cancer SNB-78 cell line; outline: as §1
SNB-75 = test: Tested for cytotoxic activity against CNS cancer SNB-75 cell line; outline: as §1
SW-620 = test: Tested for cytotoxic activity against colon cancer SW-620 cell line; outline: as §1
HT-29 = test: Tested for cytotoxic activity against colon cancer HT-29 cell line; outline: as §1
DLD-1 = test: Tested for cytotoxic activity against colon cancer DLD-1 cell line; outline: as §1
HOP-18 = test: Tested for cytotoxic activity against non-small cell lung cancer HOP-18 cell line; outline: as §1
NCI-H23 = test: Tested for cytotoxic activity against non-small cell lung cancer NCI-H23 cell line; outline: as §1
A549 = test: Tested for cytotoxic activity against non-small cell lung cancer A549/ATCC cell line; outline: as §1
NCI-H522 = test: Tested for cytotoxic activity against non-small cell lung cancer NCI-H522 cell line; outline: as §1
DMS-114 = test: Tested for cytotoxic activity against small cell lung cancer DMS114 cell line; outline: as §1
SF-268 = test: Tested for cytotoxic activity against CNS cancer […] cell line; outline: as §1
Malme-3M = test: Tested for cytotoxic activity against melanoma MALME-3M cell line; outline: as §1
KM12 = test: Tested for cytotoxic activity against colon cancer KM-12 cell line; outline: as §1
CAKI-1 = test: Tested for cytotoxic activity against renal cancer CAKI-1 cell line; outline: as §1

CC(=O)OC1CCn2c1nc1c2C(=O)C(C)=C(N2CC2)C1=O (stereo not given)
LC50 (SK-OV-3): 6.36
LC50 (SN12C): 7.12
LC50 (OVCAR-3): 6.34
LC50 (KM-20L2): 6.64
LC50 (COLO 205): 4.82
LC50 (MOLT-4): >4
LC50 (CCRF-CEM): >4
LC50 (UACC-257): 6.71
LC50 (M19-MEL): 5.12
LC50 (EKVX): 6.55
LC50 (UACC-62): <8
LC50 (LXFL 529): 7.33
LC50 (UO-31): <8
LC50 (SNB-19): 6.54
LC50 (HOP-62): <8
LC50 (ACHN): 6.53
LC50 (LOX IMVI): <8
LC50 (OVCAR-5): 6.53
LC50 (NCI-H226): 7.09
LC50 (XF498): 7.09
LC50 (SF-295): 6.47
LC50 (SF-539): 7.89
LC50 (SK-MEL-2): 7.61
LC50 (TK-10): 6.06
LC50 (M14): <8
LC50 (U-251): 6.53
LC50 (K562): >4
LC50 (SK-MEL-5): <8
LC50 (OVCAR-8): 7.09
LC50 (RXF 393): <8
LC50 (NCI-H322M): 6.63
LC50 (HOP-92): 5.14
LC50 (IGROV-1): 5.85
LC50 (OVCAR-4): 7.19
LC50 (786-0): 7.36
LC50 (SK-MEL-28): 7.59
LC50 (SNB-78): 5.39
LC50 (SNB-75): 7.56
LC50 (SW-620): 6.22
LC50 (HT-29): 6.03
LC50 (DLD-1): 7.66
LC50 (HOP-18): 6.64
LC50 (NCI-H23): <8
LC50 (A549): 5.44
LC50 (NCI-H522): <8
LC50 (DMS-114): >4
LC50 (SF-268): 5.67
LC50 (Malme-3M): 7.26
LC50 (KM12): 7.02
LC50 (CAKI-1): 5.53
